Assay results: ChEMBL document CHEMBL1165976, “Synthesis and characterization of N,N-dialkyl and N-alkyl-N-aralkyl fenpropimorph-derived compounds as high affinity ligands for sigma receptors” (Bioorg Med Chem, 2010); call rule not given here

test system: not listed separately; experiment: Selectivity ratio of Ki for sigma 2 receptor in rat liver membranes to Ki for sigma 1 receptor in guinea pig liver homogenates; assay type: cell membranes; conditions: Membrane

Row | Structure (SMILES) | Ratio Ki
1 | CCCCN(CCCC)C(=O)CCc1ccc(F)cc1 | 3.94
2 | CCCNCCc1ccc([N+](=O)[O-])cc1 | 23.8
3 | CCCCCCCCN(CCCCCCCC)CCCc1ccc(F)cc1 | 2.49
4 | CCCN(CCCc1ccc(F)cc1)Cc1ccc(N)cc1 | 13.1
5 | CCCN(CCCc1ccc([N+](=O)[O-])cc1)CCc1ccc(N)cc1 | 13.9
6 | CCCCN(CCCC)CCCc1ccc(F)cc1 | 38.7
7 | CCCN(CCCc1ccc(F)cc1)CCc1ccc(N)cc1 | 0.046
8 | CCCN(CCCc1ccc(F)cc1)Cc1ccc(N)c(I)c1 | 0.339
9 | CCCN(CCCc1ccc(F)cc1)Cc1ccc(N=[N+]=[N-])c(I)c1 | > 571
10 | CCCCN(CCCC)CCCc1ccc([N+](=O)[O-])cc1 | 1350
11 | CCCN(CCCc1ccc(F)cc1)CCc1ccc(N=[N+]=[N-])c(I)c1 | 0.178
12 | CCCNCCCc1ccc(F)cc1 | 2.53

test system: not listed separately; experiment: Cytotoxicity against human H1299 cells; assay type: functional, cell-based; conditions: NCI-H1299

Row | Structure (SMILES) | IC50 [µM]
13 | CCCN(CCCc1ccc(F)cc1)Cc1ccc(N)cc1 | > 100
14 | CCCN(CCCc1ccc([N+](=O)[O-])cc1)CCc1ccc(N)cc1 | > 100
15 | CCCCN(CCCC)CCCc1ccc(F)cc1 | > 100
16 | CCCN(CCCc1ccc(F)cc1)CCc1ccc(N)cc1 | > 100
17 | CCCCN(CCCC)CCCc1ccc([N+](=O)[O-])cc1 | > 100
18 | CCCN(CCCc1ccc(F)cc1)CCc1ccc(N=[N+]=[N-])c(I)c1 | 90.8

test system: not listed separately; experiment: Displacement of [3H]-ditolyl guanidine from sigma 2 receptor in rat liver membranes after 1 hr by liquid scintillation counting; assay type: cell membranes, Membrane; conditions: not given

Row | Structure (SMILES) | Ki
19 | CCCCCCCCN(CCCCCCCC)C(=O)CCc1ccc(F)cc1 | Not Active

same assay, conditions: read-out: Ki

Row | Structure (SMILES) | Ki [nM]
20 | CCCCN(CCCC)C(=O)CCc1ccc(F)cc1 | 126000
21 | CCCNCCc1ccc([N+](=O)[O-])cc1 | 53600
22 | CCCN(Cc1cccc([N+](=O)[O-])c1)C(=O)CCc1ccc(F)cc1 | 236000
23 | CCCCCCCCN(CCCCCCCC)CCCc1ccc(F)cc1 | 1650
24 | CCCN(CCCc1ccc(F)cc1)Cc1ccc(N)cc1 | 2150
25 | CCCN(CCCc1ccc([N+](=O)[O-])cc1)CCc1ccc(N)cc1 | 83.6
26 | CCCCN(CCCC)CCCc1ccc(F)cc1 | 685
27 | CCCN(CCCc1ccc(F)cc1)CCc1ccc(N)cc1 | 120
28 | CCCN(CCCc1ccc(F)cc1)Cc1ccc(N)c(I)c1 | 133000
29 | CCCCN(CCCC)CCCc1ccc([N+](=O)[O-])cc1 | 404
30 | CCCN(CCCc1ccc(F)cc1)CCc1ccc(N=[N+]=[N-])c(I)c1 | 1290
31 | CCCNCCCc1ccc(F)cc1 | 230

test system: MCF7; experiment: Cytotoxicity against human MCF7 cells; assay type: functional, cell-based; conditions: not given

Row | Structure (SMILES) | IC50 [µM]
32 | CCCN(CCCc1ccc(F)cc1)Cc1ccc(N)cc1 | > 100
33 | CCCN(CCCc1ccc([N+](=O)[O-])cc1)CCc1ccc(N)cc1 | 88.1
34 | CCCCN(CCCC)CCCc1ccc(F)cc1 | > 100
35 | CCCN(CCCc1ccc(F)cc1)CCc1ccc(N)cc1 | 41.3
36 | CCCCN(CCCC)CCCc1ccc([N+](=O)[O-])cc1 | 22.4
37 | CCCN(CCCc1ccc(F)cc1)CCc1ccc(N=[N+]=[N-])c(I)c1 | 16.8

test system: NCI-H460; experiment: Cytotoxicity against human NCI-H460 cells; assay type: functional, cell-based; conditions: not given

Row | Structure (SMILES) | IC50 [µM]
38 | CCCN(CCCc1ccc(F)cc1)Cc1ccc(N)cc1 | > 100
39 | CCCN(CCCc1ccc([N+](=O)[O-])cc1)CCc1ccc(N)cc1 | > 100
40 | CCCCN(CCCC)CCCc1ccc(F)cc1 | > 100
41 | CCCN(CCCc1ccc(F)cc1)CCc1ccc(N)cc1 | 44.8
42 | CCCCN(CCCC)CCCc1ccc([N+](=O)[O-])cc1 | 40.5
43 | CCCN(CCCc1ccc(F)cc1)CCc1ccc(N=[N+]=[N-])c(I)c1 | 40.3

test system: MCF-10A; experiment: Cytotoxicity against human MCF10A cells; assay type: functional, cell-based; conditions: not given

Row | Structure (SMILES) | IC50 [µM]
44 | CCCN(CCCc1ccc(F)cc1)Cc1ccc(N)cc1 | > 100
45 | CCCN(CCCc1ccc([N+](=O)[O-])cc1)CCc1ccc(N)cc1 | > 100
46 | CCCCN(CCCC)CCCc1ccc(F)cc1 | > 100
47 | CCCN(CCCc1ccc(F)cc1)CCc1ccc(N)cc1 | > 100
48 | CCCCN(CCCC)CCCc1ccc([N+](=O)[O-])cc1 | > 100
49 | CCCN(CCCc1ccc(F)cc1)CCc1ccc(N=[N+]=[N-])c(I)c1 | 88.6

test system: HT-29; experiment: Cytotoxicity against human HT-29 cells; assay type: functional, cell-based; conditions: not given

Row | Structure (SMILES) | IC50 [µM]
50 | CCCN(CCCc1ccc(F)cc1)Cc1ccc(N)cc1 | > 100
51 | CCCN(CCCc1ccc([N+](=O)[O-])cc1)CCc1ccc(N)cc1 | > 100
52 | CCCCN(CCCC)CCCc1ccc(F)cc1 | > 100
53 | CCCN(CCCc1ccc(F)cc1)CCc1ccc(N)cc1 | > 100
54 | CCCCN(CCCC)CCCc1ccc([N+](=O)[O-])cc1 | > 100
55 | CCCN(CCCc1ccc(F)cc1)CCc1ccc(N=[N+]=[N-])c(I)c1 | 36.4

test system: A549; experiment: Cytotoxicity against human A549 cells; assay type: functional, cell-based; conditions: not given

Row | Structure (SMILES) | IC50 [µM]
56 | CCCN(CCCc1ccc(F)cc1)Cc1ccc(N)cc1 | > 100
57 | CCCN(CCCc1ccc([N+](=O)[O-])cc1)CCc1ccc(N)cc1 | > 100
58 | CCCCN(CCCC)CCCc1ccc(F)cc1 | > 100
59 | CCCN(CCCc1ccc(F)cc1)CCc1ccc(N)cc1 | > 100
60 | CCCCN(CCCC)CCCc1ccc([N+](=O)[O-])cc1 | > 100
61 | CCCN(CCCc1ccc(F)cc1)CCc1ccc(N=[N+]=[N-])c(I)c1 | > 100

test system: SF-268; experiment: Cytotoxicity against human SF268 cells; assay type: functional, cell-based; conditions: not given

Row | Structure (SMILES) | IC50 [µM]
62 | CCCN(CCCc1ccc(F)cc1)Cc1ccc(N)cc1 | > 100
63 | CCCN(CCCc1ccc([N+](=O)[O-])cc1)CCc1ccc(N)cc1 | > 100
64 | CCCCN(CCCC)CCCc1ccc(F)cc1 | > 100
65 | CCCN(CCCc1ccc(F)cc1)CCc1ccc(N)cc1 | > 100
66 | CCCCN(CCCC)CCCc1ccc([N+](=O)[O-])cc1 | > 100
67 | CCCN(CCCc1ccc(F)cc1)CCc1ccc(N=[N+]=[N-])c(I)c1 | 38.8

test system: DU-145; experiment: Cytotoxicity against human DU145 cells; assay type: functional, cell-based; conditions: not given

Row | Structure (SMILES) | IC50 [µM]
68 | CCCN(CCCc1ccc(F)cc1)Cc1ccc(N)cc1 | > 100
69 | CCCN(CCCc1ccc([N+](=O)[O-])cc1)CCc1ccc(N)cc1 | > 100
70 | CCCCN(CCCC)CCCc1ccc(F)cc1 | > 100
71 | CCCN(CCCc1ccc(F)cc1)CCc1ccc(N)cc1 | > 100
72 | CCCCN(CCCC)CCCc1ccc([N+](=O)[O-])cc1 | 32.7
73 | CCCN(CCCc1ccc(F)cc1)CCc1ccc(N=[N+]=[N-])c(I)c1 | 13.1

test system: SK-OV-3; experiment: Cytotoxicity against human SKOV3 cells; assay type: functional, cell-based; conditions: not given

Row | Structure (SMILES) | IC50 [µM]
74 | CCCN(CCCc1ccc(F)cc1)Cc1ccc(N)cc1 | > 100
75 | CCCN(CCCc1ccc([N+](=O)[O-])cc1)CCc1ccc(N)cc1 | > 100
76 | CCCCN(CCCC)CCCc1ccc(F)cc1 | 56.2
77 | CCCN(CCCc1ccc(F)cc1)CCc1ccc(N)cc1 | 20.2
78 | CCCCN(CCCC)CCCc1ccc([N+](=O)[O-])cc1 | 27.9
79 | CCCN(CCCc1ccc(F)cc1)CCc1ccc(N=[N+]=[N-])c(I)c1 | > 100

molecular target: Sigma non-opioid intracellular receptor 1 (Cavia porcellus, UniProt Q60492); experiment: Displacement of (+)-[3H]pentazocine from sigma 1 receptor in guinea pig liver homogenates after 1 hr by liquid scintillation counting; assay type: tissue-based; conditions: not given
Sequence (Q60492 whole entry): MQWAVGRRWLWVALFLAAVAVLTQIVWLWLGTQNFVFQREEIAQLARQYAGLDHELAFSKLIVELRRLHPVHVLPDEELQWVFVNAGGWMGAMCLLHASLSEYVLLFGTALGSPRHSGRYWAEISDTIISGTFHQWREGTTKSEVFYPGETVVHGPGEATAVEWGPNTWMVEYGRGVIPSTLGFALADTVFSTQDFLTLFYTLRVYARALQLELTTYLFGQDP
Method in brief: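 Microsomal membranes (17,000 g then 100,000 g pellets) from guinea pig liver, 25 µg/well, with 10 nM (+)-[3H]pentazocine and serial competitor concentrations for 1 h at 30°C. Filtered on 0.5% PEI-treated GF/B filters; bound label counted by liquid scintillation. Nonlinear regression, single-site fit; Ki by Cheng-Prusoff.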

Row | Structure (SMILES) | Ki
80 | CCCN(Cc1cccc([N+](=O)[O-])c1)C(=O)CCc1ccc(F)cc1 | Not Active

same assay, conditions: read-out: Ki

Row | Structure (SMILES) | Ki [nM]
81 | CCCCN(CCCC)C(=O)CCc1ccc(F)cc1 | 32100
82 | CCCNCCc1ccc([N+](=O)[O-])cc1 | 2250
83 | CCCCCCCCN(CCCCCCCC)CCCc1ccc(F)cc1 | 665
84 | CCCN(CCCc1ccc(F)cc1)Cc1ccc(N)cc1 | 164
85 | CCCN(CCCc1ccc([N+](=O)[O-])cc1)CCc1ccc(N)cc1 | 6
86 | CCCCN(CCCC)CCCc1ccc(F)cc1 | 17.7
87 | CCCN(CCCc1ccc(F)cc1)CCc1ccc(N)cc1 | 2590
88 | CCCN(CCCc1ccc(F)cc1)Cc1ccc(N=[N+]=[N-])c(I)c1 | 89000
89 | CCCCN(CCCC)CCCc1ccc([N+](=O)[O-])cc1 | 0.3
90 | CCCN(CCCc1ccc(F)cc1)CCc1ccc(N=[N+]=[N-])c(I)c1 | 7240
91 | CCCNCCCc1ccc(F)cc1 | 91
92 | CCCCCCCCN(CCCCCCCC)C(=O)CCc1ccc(F)cc1 | 53600

test system: MDA-MB-231; experiment: Cytotoxicity against human MDA-MB-231 cells; assay type: functional, cell-based; conditions: not given

Row | Structure (SMILES) | IC50 [µM]
93 | CCCN(CCCc1ccc(F)cc1)Cc1ccc(N)cc1 | > 100
94 | CCCN(CCCc1ccc([N+](=O)[O-])cc1)CCc1ccc(N)cc1 | > 100
95 | CCCCN(CCCC)CCCc1ccc(F)cc1 | > 100
96 | CCCN(CCCc1ccc(F)cc1)CCc1ccc(N)cc1 | 68.1
97 | CCCCN(CCCC)CCCc1ccc([N+](=O)[O-])cc1 | 57.1
98 | CCCN(CCCc1ccc(F)cc1)CCc1ccc(N=[N+]=[N-])c(I)c1 | 21.6

test system: HCT-15; experiment: Cytotoxicity against human HCT15 cells; assay type: functional, cell-based; conditions: not given

Row | Structure (SMILES) | IC50 [µM]
99 | CCCN(CCCc1ccc(F)cc1)Cc1ccc(N)cc1 | > 100
100 | CCCN(CCCc1ccc([N+](=O)[O-])cc1)CCc1ccc(N)cc1 | > 100
101 | CCCCN(CCCC)CCCc1ccc(F)cc1 | > 100
102 | CCCN(CCCc1ccc(F)cc1)CCc1ccc(N)cc1 | > 100
103 | CCCCN(CCCC)CCCc1ccc([N+](=O)[O-])cc1 | > 100
104 | CCCN(CCCc1ccc(F)cc1)CCc1ccc(N=[N+]=[N-])c(I)c1 | 54.1
